Consider 26 compounds from ChEMBL document CHEMBL3351626, “Discovery, structure-activity relationship studies, and anti-nociceptive effects of 1-phenyl-3,6,6-trimethyl-1,5,6,7-tetrahydro-4H-indazol-4-one as novel opioid receptor agonists” (Bioorg Med Chem, 2014).

Each structure is given as a SMILES string. The source made the active and inactive calls. The rule behind the calls is not given here. Some results are limits rather than exact numbers.

For assay [1], the target named is T1, Mu-type opioid receptor (Homo sapiens, UniProt P35372). It counts as functional, cell-based, CHO-K1.
T1 sequence (P35372 whole entry): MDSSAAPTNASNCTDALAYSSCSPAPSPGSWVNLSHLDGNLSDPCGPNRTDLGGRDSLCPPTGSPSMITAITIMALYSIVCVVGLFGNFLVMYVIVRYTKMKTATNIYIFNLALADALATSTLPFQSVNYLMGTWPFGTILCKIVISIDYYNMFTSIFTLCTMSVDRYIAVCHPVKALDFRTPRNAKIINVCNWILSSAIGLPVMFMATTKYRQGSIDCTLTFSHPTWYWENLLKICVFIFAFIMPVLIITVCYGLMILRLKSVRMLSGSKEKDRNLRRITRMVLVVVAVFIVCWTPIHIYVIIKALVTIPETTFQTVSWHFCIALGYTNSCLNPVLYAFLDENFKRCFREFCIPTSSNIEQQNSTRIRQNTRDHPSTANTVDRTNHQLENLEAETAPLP
Assay [2] concerns the target Mu-type opioid receptor (Rattus norvegicus, UniProt P33535). The assay is described as follows: Displacement of [3H]-naloxone from rat mu opioid receptor expressed in HEK cells after 60 mins. It counts as cell-based, HEK293.
The target in assay [3] is Kappa-type opioid receptor (Homo sapiens, UniProt P41145). The assay is described as follows: Agonist activity at human kappa opioid receptor expressed in HEK293 cells assessed as inhibition of forskolin-induced cAMP production after 30 mins by HTRF assay. The assay is classed as functional, cell-based. Summed up:
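HEK293 cells stably expressing the mu, delta or kappa opioid receptor, plus parental cells, at 2000 cells/well in DMEM. Compound in HBSS added with 1 µM forskolin and 100 µM IBMX for 30 min at room temperature. d2-cAMP and anti-cAMP antibody in lysis buffer then added. Read 2 h later: excitation 330 nm, emission 620 and 665 nm.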
(Cyclic AMP is a second messenger, typically raised through Gs and lowered through Gi signalling.)

Assay [4] has as its target Delta-type opioid receptor (Homo sapiens, UniProt P41143). The assay is described as follows: Agonist activity at human delta opioid receptor expressed in HEK293 cells assessed as inhibition of forskolin-induced cAMP production after 30 mins by HTRF assay. It counts as functional, cell-based.
Assay [5] concerns the target T1, Mu-type opioid receptor. Briefly: Agonist activity at human mu opioid receptor expressed in HEK293 cells assessed as inhibition of forskolin-induced cAMP production after 30 mins by HTRF assay. The assay is classed as functional, cell-based.
Assay [6] relates to Mus musculus. The assay is described as follows: Analgesic activity in wild type B6 mouse assessed as basal tail-flick withdrawal latency at 25 mg/kg, iv injected with 10 mg/kg, sc naloxone 5 mins before compound dosing. The assay is classed as functional, organism-based. In a few lines:
(§1)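 Wild-type B6 mice, n=6 per group. Basal tail-flick latency measured first. […] Latency read at 10, 20, 30, 40, 50 and 60 min after dosing. Test minus basal latency plotted against time and AUC calculated.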

The target of assay [7] is T1, Mu-type opioid receptor. The assay is described as follows: Agonist activity at myc-tagged mu opioid receptor (unknown origin) expressed in AtT-20 cells assessed as induction of membrane potential hyperpolarization in presence of 1 uM naloxone. The assay is classed as cell-based. To be noted: AtT20. Summed up:
(§2)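 Mouse pituitary AtT-20 cells (endogenous GIRK1/GIRK2) electroporated with myc-MOR plasmid or vehicle and seeded. After 24 h, serum-starved 3 h, then loaded with blue membrane potential dye for 0.5 h at 25 °C. Vehicle or compound added and potassium conductance read as fluorescence over about 175 s.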

Assay [8] concerns Mus musculus. The assay is described as follows: Analgesic activity in iv dosed wild type B6 mouse assessed as basal tail-flick withdrawal latency. It counts as functional. In a few lines: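 Tail-flick instrument nociception test in wild-type B6 mice. Basal latency measured first, then compound given iv (20, 18.4 or 25 mg/kg depending on compound). Latency read at 10, 20, 30, 40, 50 and 60 min after dosing, reported as test latency minus basal latency. AUC of the time-response curve calculated; ED50 by up-and-down method. n=6 per group.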

Assay [9] deals with T1, Mu-type opioid receptor. The assay is described as follows: Agonist activity at myc-tagged mu opioid receptor (unknown origin) expressed in AtT-20 cells assessed as induction of membrane potential hyperpolarization. The assay is classed as cell-based, AtT20. In a few lines: as §2
The subject of assay [10] is Mus musculus. Briefly: Analgesic activity in wild type B6 mouse assessed as basal tail-flick withdrawal latency at 20 mg/kg, iv injected with 10 mg/kg, sc naloxone 5 mins before compound dosing. The assay is classed as functional, organism-based. In a few lines: as §1
The test system of assay [11] is Mus musculus. Briefly: Analgesic activity in wild type B6 mouse assessed as basal tail-flick withdrawal latency at 18.4 mg/kg, iv injected with 10 mg/kg, sc naloxone 5 mins before compound dosing. It counts as functional, organism-based. In a few lines: as §1

Sequence of Delta-type opioid receptor (P41143 whole entry): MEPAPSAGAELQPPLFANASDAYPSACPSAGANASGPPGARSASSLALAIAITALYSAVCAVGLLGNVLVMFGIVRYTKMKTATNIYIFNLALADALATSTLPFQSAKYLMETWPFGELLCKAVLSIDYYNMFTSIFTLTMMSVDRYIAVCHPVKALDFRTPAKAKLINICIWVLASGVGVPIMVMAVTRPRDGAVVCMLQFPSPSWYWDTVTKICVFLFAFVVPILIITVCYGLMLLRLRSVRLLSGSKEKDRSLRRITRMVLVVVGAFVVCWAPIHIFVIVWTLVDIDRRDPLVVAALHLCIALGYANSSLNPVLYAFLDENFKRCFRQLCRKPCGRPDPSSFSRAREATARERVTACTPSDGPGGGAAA
Sequence of Mu-type opioid receptor (Rattus norvegicus, UniProt P33535) (P33535 whole entry): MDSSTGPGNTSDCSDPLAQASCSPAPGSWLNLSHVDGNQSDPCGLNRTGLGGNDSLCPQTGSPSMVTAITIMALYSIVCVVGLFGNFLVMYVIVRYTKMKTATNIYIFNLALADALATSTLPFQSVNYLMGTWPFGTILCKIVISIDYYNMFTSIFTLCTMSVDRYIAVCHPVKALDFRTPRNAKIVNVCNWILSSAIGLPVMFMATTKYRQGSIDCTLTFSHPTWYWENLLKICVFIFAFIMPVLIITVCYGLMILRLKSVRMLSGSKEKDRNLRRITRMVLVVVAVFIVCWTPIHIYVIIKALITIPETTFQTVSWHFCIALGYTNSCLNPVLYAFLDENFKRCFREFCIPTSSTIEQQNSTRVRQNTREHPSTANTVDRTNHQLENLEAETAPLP
Sequence of Kappa-type opioid receptor (P41145 whole entry): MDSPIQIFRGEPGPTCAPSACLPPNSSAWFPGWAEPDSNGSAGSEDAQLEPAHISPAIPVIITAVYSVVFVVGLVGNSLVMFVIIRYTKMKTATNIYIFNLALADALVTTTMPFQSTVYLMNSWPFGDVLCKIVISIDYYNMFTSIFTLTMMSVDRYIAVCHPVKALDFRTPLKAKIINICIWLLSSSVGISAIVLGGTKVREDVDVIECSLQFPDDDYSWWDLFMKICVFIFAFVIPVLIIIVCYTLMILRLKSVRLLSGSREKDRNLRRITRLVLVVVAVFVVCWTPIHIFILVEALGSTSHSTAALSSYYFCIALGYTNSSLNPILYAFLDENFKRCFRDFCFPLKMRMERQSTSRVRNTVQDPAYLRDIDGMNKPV

`Cc1cc(Cl)ccc1-n1nc(C)c2c1CC(C)(C)CC2=O`: a half-maximal response on Mu-type opioid receptor [1] (EC50) required 370 nM. Also, the Ki – broadly, the dissociation constant of the complex between target and ligand, obtained from inhibition or displacement – on Mu-type opioid receptor [2] was greater than 100000 nM.
On to `Cc1nn(-c2cc(Cl)ccc2Cl)c2c1C(=O)CC(C)(C)C2`, for which the EC50 (usually the concentration giving half of the maximal effect) at Mu-type opioid receptor [1] is 2890 nM.
The compound `Cc1nn(-c2cccc(Cl)c2)c2c1C(=O)CC(C)(C)C2` gave an EC50 on Mu-type opioid receptor [1] greater than 100000 nM.
Compound `Cc1nn(-c2ccc(F)cc2F)c2c1C(=O)CC(C)(C)C2` showed an EC50 on Mu-type opioid receptor [1] of 10300 nM.
On the same count and under the same terms, for `Cc1ccccc1-n1nc(C)c2c1CC(C)(C)CC2=O` the value was 4720 nM.
On to `Cc1nn(-c2ccc(Br)cc2Br)c2c1C(O)CC(C)(C)C2` (stereo not given), for which the IC50 (as a rule, the point on the concentration scale where inhibition reaches its midpoint) in [3] was 1100 nM; in assay [4], greater than 100000 nM; on Mu-type opioid receptor [5], 3380 nM. Further, the EC50 at Mu-type opioid receptor [1] came to 100 nM. This compound yielded an inhibition constant Ki on Mu-type opioid receptor [2] greater than 100000 nM.
In turn, `Cc1ccc(-n2nc(C)c3c2CC(C)(C)CC3=O)c(C)c1` yielded an EC50 at Mu-type opioid receptor [1] of 370 nM. The compound further returned a Ki at Mu-type opioid receptor [2] of 3930 nM.
In the case of `Cc1ccc(-n2nc(C)c3c2CC(C)(C)CC3=O)c(Br)c1`, the IC50 is 370 nM in assay [3], greater than 100000 nM in assay [4] and 6000 nM at Mu-type opioid receptor [5]. For the same compound, the outcome in the assay on Mus musculus [6] and at Mu-type opioid receptor [7] was inactive. The EC50 on Mu-type opioid receptor [1] was 41 nM; at Mu-type opioid receptor [9], 200 nM. In the assay with Mus musculus [8], the ED50 – broadly, the midpoint of the dose-response relation – came out at 26.6 mg/kg. Affinity at Mu-type opioid receptor [2] was put at a Ki of 740 nM.
In the case of `Cc1n[nH]c2c1C(=O)CC(C)(C)C2`, the EC50 on Mu-type opioid receptor [1] was greater than 100000 nM.
Turning to `CCc1ccccc1-n1nc(C)c2c1CC(C)(C)CC2=O`, the concentration giving a half-maximal response (EC50) at Mu-type opioid receptor [1] was 19000 nM.
Same read-out and setting: for `Cc1nn(-c2ccccc2)c2c1C(=O)CC(C)(C)C2` the value was greater than 100000 nM.
On to `Cc1nn(-c2ccc(Br)cc2Br)c2c1C(=O)CC(C)(C)C2`, for which the results for the IC50 (in [3]; in assay [4]; on Mu-type opioid receptor [5]) were 410 nM, 1690 nM and 730 nM, respectively. Besides, the outcome in the assay on Mus musculus [10] and on Mu-type opioid receptor [7] was inactive. Besides, the figures for the EC50 on Mu-type opioid receptor [1] and at Mu-type opioid receptor [9] were 41 nM and 5490 nM, respectively. Moreover, the ED50 with Mus musculus [8] amounted to 8.4 mg/kg. Further, the Ki at Mu-type opioid receptor [2] is 470 nM.
At Mu-type opioid receptor [1], `COc1ccc(-n2nc(C)c3c2CC(C)(C)CC3=O)cc1` yielded an EC50 of 18400 nM.
For `Cc1nn(-c2ccc(Br)cc2)c2c1C(=O)CC(C)(C)C2`, the EC50 at Mu-type opioid receptor [1] came out at 9910 nM.
As to `CC1(C)CC(=O)c2c(C(F)(F)F)nn(-c3ccc(Cl)cc3Cl)c2C1`, the 50% effective concentration (EC50) at Mu-type opioid receptor [1] stood at 1540 nM.
Still for that read-out and setting: for `Cc1nn(-c2ccccc2Br)c2c1C(=O)CC(C)(C)C2` the value was 1120 nM; for `COC(=O)c1ccc(-n2nc(C)c3c2CC(C)(C)CC3=O)cc1`, 10000 nM; for `Cc1cccc(-n2nc(C)c3c2CC(C)(C)CC3=O)c1C`, 8900 nM.
Same read-out and setting: for `Cc1nn(-c2ccc(Cl)cc2Cl)c2c1C(=O)CCC2` the value was 13600 nM; for `Cc1ccc(C)c(-n2nc(C)c3c2CC(C)(C)CC3=O)c1`, 10000 nM.
Consider `Cc1nn(-c2ccc(Cl)cc2Br)c2c1C(=O)CC(C)(C)C2`, for which the IC50 in assay [3] is 570 nM; in assay [4] it was 3380 nM; on Mu-type opioid receptor [5], 3300 nM. In addition, the result in the assay with Mus musculus [11] and at Mu-type opioid receptor [7] was inactive. For the same compound, the EC50 on Mu-type opioid receptor [1] turned out to be 41 nM; on Mu-type opioid receptor [9], 100 nM. For the same compound, in the assay with Mus musculus [8], the ED50 worked out at 10.9 mg/kg. In addition, the Ki at Mu-type opioid receptor [2] came out at 610 nM.
As to `CCOC(=O)c1ccccc1-n1nc(C)c2c1CC(C)(C)CC2=O`, it took 30200 nM to reach a half-maximal effect on Mu-type opioid receptor [1] (EC50).
At Mu-type opioid receptor [1], `Cc1nn(-c2ccc(Cl)cc2)c2c1C(=O)CC(C)(C)C2` displayed an EC50 of 13600 nM.
As for `Cc1nn(-c2ccc(Cl)cc2Cl)c2c1C(=O)CC(C)(C)C2`, the IC50 came to 2650 nM in assay [3], 10000 nM in assay [4] and 7890 nM on Mu-type opioid receptor [5]. Further, it took 150 nM to reach a half-maximal effect on Mu-type opioid receptor [1] (EC50).
Take `CC1(C)CC(=O)c2c(C3CC3)nn(-c3ccc(Cl)cc3Cl)c2C1`: the EC50 at Mu-type opioid receptor [1] came to 370 nM. Further, the Ki on Mu-type opioid receptor [2] is 1300 nM.
On Mu-type opioid receptor [1], `Cc1nn(-c2ccccc2Cl)c2c1C(=O)CC(C)(C)C2` returned an EC50 of 2280 nM.
